Calls of active or inactive are those of the source. The rule behind the calls is not given here.
Columns and labels:
[1] = target: T1, WD repeat-containing protein 5 (Homo sapiens, UniProt P61964); experiment: Binding affinity to N-terminal FLAG-tagged human full-length WDR5 expressed in HEK293T cells harboring human C-terminal HA-tagged c-MYC assessed as disruption of WDR5-c-MYC protein-protein interaction at 50 uM by SDS-PAGE based immunoblot assay; assay type: cell-based
[2] = Protein binding in plasma (unknown origin) assessed as unbound fraction; assay type: ADME, cell-free
[3] = Apparent permeability from apical to basolateral side in MDCK cells; assay type: ADME, cell-based, Canis lupus familiaris; conditions: dog
[4] = Solubility of the compound; assay type: physicochemical
Method in brief: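 Kinetic solubility, measured by an outside contract lab using a standard commercial assay format.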

[5] = target: T1, WD repeat-containing protein 5; experiment: Binding affinity to N-terminal FLAG-tagged human full-length WDR5 expressed in HEK293T cells harboring human C-terminal HA-tagged c-MYC assessed as disruption of WDR5-RBBP5 protein-protein interaction at 50 uM by SDS-PAGE based immunoblot assay; assay type: cell-based
Method in brief: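 HEK293 cells expressing FLAG-WDR5 and c-MYC-HA were kept in DMEM with 10% FBS, hygromycin B 50 μg/mL and puromycin 100 ng/mL. Lysates in Tris pH 8.0/NaCl/EDTA/1% Triton buffer were treated with compound at 50 μM or 6.25–50 μM. α-FLAG magnetic M2 beads, 2 h at 4 °C, then SDS-PAGE and α-RBBP5 immunoblot. Quantified against vehicle; at least two independent repeats.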

[6] = organism: Homo sapiens; experiment: Inhibition of human MLL1/WDR5/RBBP5/ASH2L/DPY30 complex assessed as reduction in histone methyl-transferase activity using H3-peptide as substrate
[7] = target: T1, WD repeat-containing protein 5
[8] = target: T1, WD repeat-containing protein 5; experiment: Binding affinity to WDR5 (unknown origin) assessed as inhibition of WDR5-MLL1 protein-protein interaction by TR-FRET assay
[9] = target: T1, WD repeat-containing protein 5; experiment: Binding affinity to N-terminal FLAG-tagged human full-length WDR5 […] assessed as change in melting temperature at 10 uM by differential scanning fluorimetry
Method in brief: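 Thermal shift (differential scanning fluorimetry) on WDR5, with compounds at 10 μM. Samples were run in triplicate, and ΔTm is the average melting-temperature shift read by fluorescence.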

CNC(=O)c1cc(C2(C#N)CCC2)cc(NS(=O)(=O)c2cc(Br)ccc2O)c1O
Activity [1]: Active | Fu [2]: < 0.0006% | Papp [3]: 45.2 ×10⁻⁶ cm/s | solubility [4]: > 100 µM | Activity [5]: Active | inhibition [6]: Active | Kd [7]: 566 nM

CS(=O)(=O)c1cc(S(F)(F)(F)(F)F)cc(NS(=O)(=O)c2cc(Br)cc(Cl)c2O)c1O
Fu [2]: < 0.0003% | Papp [3]: 18.6 ×10⁻⁶ cm/s | solubility [4]: > 100 µM | Kd [7]: 45 nM

O=C(O)c1cc(Cl)cc(NS(=O)(=O)c2cc(Br)ccc2O)c1
Kd [7]: 2880 nM

O=C(O)c1cc(C2CC2)cc(NS(=O)(=O)c2cc(Br)ccc2O)c1O
Activity [1]: Active | inhibition [8]: inactive | Activity [5]: Active | Kd [7]: 184 nM

CS(=O)(=O)c1cc(NS(=O)(=O)c2cc(Br)ccc2O)cc(S(F)(F)(F)(F)F)c1
Fu [2]: 0.002% | Papp [3]: 16.1 ×10⁻⁶ cm/s | solubility [4]: > 100 µM | Kd [7]: 511 nM

CS(=O)(=O)c1cc(S(F)(F)(F)(F)F)cc(NS(=O)(=O)c2cc(Br)ccc2O)c1O
Kd [7]: 167 nM

O=S(=O)(Nc1cc(Cl)ccc1O)c1cccc(Br)c1
Kd [7]: 36100 nM

O=S(=O)(Nc1cc(OC(F)(F)F)ccc1O)c1cc(Br)ccc1O
Kd [7]: 549 nM

O=C(O)c1cc(Cl)cc(NS(=O)(=O)c2cc(Br)cc(Cl)c2O)c1O
ΔTm [9]: 4.05 °C | Kd [7]: 163 nM

COc1ccc(Br)cc1S(=O)(=O)Nc1cc(Cl)cc(C(=O)O)c1O
Kd [7]: 431 nM

CNC(=O)c1cc(NS(=O)(=O)c2cc(Br)ccc2O)cc(C2(C#N)CCC2)c1
Kd [7]: 1080 nM

O=C(O)c1cc(OC(F)(F)F)cc(NS(=O)(=O)c2cc(Br)cc(Cl)c2O)c1O
inhibition [8]: inactive | Kd [7]: 51 nM

O=C(O)c1c(O)c(NS(=O)(=O)c2cc(Br)ccc2O)cc(C2CC2)c1F
Fu [2]: < 0.0008% | Papp [3]: 0.61 ×10⁻⁶ cm/s | solubility [4]: > 100 µM | inhibition [6]: Active | Kd [7]: 122 nM

N#CC1(c2cc(NS(=O)(=O)c3cc(Br)ccc3O)c(O)c(C(=O)O)c2)CCCCC1
Kd [7]: 195 nM

COc1ccc(Br)cc1S(=O)(=O)Nc1ccc(Cl)cc1O
Kd [7]: 27700 nM

CS(=O)(=O)c1cc(Cl)cc(NS(=O)(=O)c2cc(Br)ccc2O)c1O
inhibition [6]: Active | Kd [7]: 1070 nM

O=C(O)c1cc(OC(F)(F)F)cc(NS(=O)(=O)c2cc(Br)ccc2O)c1O
Kd [7]: 137 nM

CNC(=O)c1cc(NS(=O)(=O)c2cc(Br)ccc2O)cc(S(F)(F)(F)(F)F)c1
Kd [7]: 848 nM

O=C(O)c1cc(Cl)cc(NS(=O)(=O)c2cc(Br)ccc2O)c1O
ΔTm [9]: 4.05 °C | Kd [7]: 223 nM

O=S(=O)(Nc1cc(Cl)ccc1O)c1cc(Br)ccc1O
Fu [2]: < 0.0026% | Papp [3]: 36.4 ×10⁻⁶ cm/s | solubility [4]: > 100 µM | Kd [7]: 1250 nM

CS(=O)(=O)c1cc(NS(=O)(=O)c2cc(Br)cc(Cl)c2O)cc(C2(C#N)CCC2)c1
Kd [7]: 215 nM

CNC(=O)c1cc(C2(C#N)CCCCC2)cc(NS(=O)(=O)c2cc(Br)ccc2O)c1O
inhibition [8]: inactive | Kd [7]: 779 nM

N#CC1(c2ccc(O)c(NS(=O)(=O)c3cc(Br)ccc3O)c2)CCCC1
Kd [7]: 614 nM

COc1ccc(I)cc1S(=O)(=O)Nc1cc(Cl)ccc1O
Kd [7]: 8390 nM

CCOc1ccc(S(=O)(=O)Nc2ccccc2C(=O)O)c(C)c1C
Kd [7]: > 125000 nM

O=S(=O)(Nc1cc(C2CC2)ccc1O)c1cc(Br)ccc1O
Kd [7]: 818 nM

N#CC1(c2ccc(O)c(NS(=O)(=O)c3cc(Br)ccc3O)c2)CCC1
Fu [2]: < 0.0005% | Papp [3]: 27.8 ×10⁻⁶ cm/s | solubility [4]: > 100 µM | ΔTm [9]: 2.63 °C | inhibition [6]: Active | Kd [7]: 289 nM

CS(=O)(=O)c1cc(Cl)cc(NS(=O)(=O)c2cc(Br)cc(Cl)c2O)c1
Fu [2]: 0.0007% | Papp [3]: 3.89 ×10⁻⁶ cm/s | solubility [4]: > 100 µM | Kd [7]: 220 nM

COc1ccc(Br)cc1S(=O)(=O)Nc1cc(Cl)cc(S(C)(=O)=O)c1O
Activity [1]: Active | Kd [7]: 304 nM

N#CC1(c2cc(NS(=O)(=O)c3cc(Br)cc(Cl)c3O)c(O)c(C(=O)O)c2)CCCCC1
Activity [1]: Active | ΔTm [9]: 6.38 °C | Activity [5]: Active | Kd [7]: 38 nM

CNC(=O)c1cc(Cl)cc(NS(=O)(=O)c2cc(Br)cc(Cl)c2O)c1O
Kd [7]: 298 nM

COc1ccc(Br)cc1S(=O)(=O)Nc1cc(C(C)(C)C)ccc1O
Kd [7]: 3780 nM

N#CC1(c2cc(NS(=O)(=O)c3ccc(Br)cc3O)c(O)c(C(=O)O)c2)CCC1
ΔTm [9]: 0.42 °C

COc1ccccc1S(=O)(=O)Nc1cc(Cl)ccc1O
Kd [7]: > 40000 nM

CS(=O)(=O)c1cc(C2(C#N)CCC2)cc(NS(=O)(=O)c2cc(Br)ccc2O)c1O
Kd [7]: 349 nM

O=C(O)c1cc(S(F)(F)(F)(F)F)cc(NS(=O)(=O)c2cc(Br)ccc2O)c1O
inhibition [8]: inactive | Kd [7]: 47 nM

CNC(=O)c1c(O)c(NS(=O)(=O)c2cc(Br)cc(Cl)c2O)cc(C2CC2)c1F
Activity [1]: Active | Activity [5]: Active | inhibition [6]: Active | Kd [7]: 238 nM

O=C(O)c1cc(C2CC2)cc(NS(=O)(=O)c2cc(Br)cc(Cl)c2O)c1O
Kd [7]: 207 nM

COc1ccc(Br)cc1S(=O)(=O)Nc1ccccc1O
Kd [7]: > 40000 nM

CNC(=O)c1cc(NS(=O)(=O)c2cc(Br)cc(Cl)c2O)cc(C2(C#N)CCC2)c1
Kd [7]: 128 nM

CS(=O)(=O)c1cc(Cl)cc(NS(=O)(=O)c2cc(Br)cc3cccnc23)c1O
Activity [1]: Active | Kd [7]: 385 nM

O=C(O)c1cc(NS(=O)(=O)c2cc(Br)cc(Cl)c2O)cc(S(F)(F)(F)(F)F)c1
inhibition [8]: inactive | inhibition [6]: Active | Kd [7]: 29 nM

N#CC1(c2cc(NS(=O)(=O)c3cc(Br)cc4cccnc34)c(O)c(C(=O)O)c2)CCC1
Kd [7]: 104 nM

N#CC1(c2cc(NS(=O)(=O)c3cc(Br)ccc3O)c(O)c(C(=O)O)c2)CCC1
Activity [1]: Active | ΔTm [9]: 3.9 °C | Activity [5]: Active | Kd [7]: 67 nM

CNC(=O)c1cc(C2(C#N)CCC2)cc(NS(=O)(=O)c2cc(Br)ccc2OC)c1O
Activity [1]: Active | Kd [7]: 906 nM

CNC(=O)c1cc(S(F)(F)(F)(F)F)cc(NS(=O)(=O)c2cc(Br)cc3cccnc23)c1O
Kd [7]: 122 nM

CS(=O)(=O)c1cc(NS(=O)(=O)c2cc(Br)cc(Cl)c2O)cc(S(F)(F)(F)(F)F)c1
Activity [1]: Active | Kd [7]: 93 nM

COc1ccc(Br)cc1S(=O)(=O)Nc1cc(Cl)ccc1O
inhibition [6]: Active

CNC(=O)c1cc(C2(C#N)CCC2)cc(NS(=O)(=O)c2cc(Br)cc3cccnc23)c1O
Activity [1]: Active | Kd [7]: 825 nM

CCOc1cc(S(=O)(=O)Nc2ccccc2C(=O)O)ccc1F
Kd [7]: 71000 nM

N#CC1(c2cc(NS(=O)(=O)c3cc(Br)ccc3O)cc(C(=O)O)c2)CCC1
inhibition [8]: inactive | Kd [7]: 229 nM

O=C(O)c1cc(S(F)(F)(F)(F)F)cc(NS(=O)(=O)c2cc(Br)cc(Cl)c2O)c1O
ΔTm [9]: 8.42 °C | Kd [7]: 31 nM

CNC(=O)c1cc(S(F)(F)(F)(F)F)cc(NS(=O)(=O)c2cc(Br)ccc2O)c1O
Kd [7]: 204 nM

CS(=O)(=O)c1cc(C2(C#N)CCC2)cc(NS(=O)(=O)c2cc(Br)cc3cccnc23)c1O
Kd [7]: 272 nM

CNC(=O)c1cc(C2(C#N)CCCCC2)cc(NS(=O)(=O)c2cc(Br)cc(Cl)c2O)c1O
Activity [1]: Active | Activity [5]: Active | Kd [7]: 362 nM

CNC(=O)c1cc(S(F)(F)(F)(F)F)cc(NS(=O)(=O)c2cc(Br)cc(Cl)c2O)c1O
Activity [1]: Active | Kd [7]: 190 nM

CS(=O)(=O)c1cc(Cl)cc(NS(=O)(=O)c2cc(Br)ccc2O)c1
Fu [2]: 0.004% | Papp [3]: 4.79 ×10⁻⁶ cm/s | solubility [4]: > 100 µM | Kd [7]: 1880 nM

O=C(O)c1cc(NS(=O)(=O)c2cc(Br)ccc2O)cc(S(F)(F)(F)(F)F)c1
Kd [7]: 64 nM

O=C(O)c1cc(NS(=O)(=O)c2cc(Br)ccc2O)cc(OC(F)(F)F)c1
Kd [7]: 194 nM

O=S(=O)(Nc1cc(S(F)(F)(F)(F)F)ccc1O)c1cc(Br)ccc1O
Papp [3]: 14.7 ×10⁻⁶ cm/s | solubility [4]: > 100 µM | inhibition [6]: Active | Kd [7]: 110 nM

COc1ccc(Br)cc1S(=O)(=O)Nc1cc(-c2ccccc2)ccc1O
Kd [7]: 37000 nM

CS(=O)(=O)c1cc(C2(C#N)CCC2)cc(NS(=O)(=O)c2cc(Br)cc(Cl)c2O)c1O
Kd [7]: 110 nM

N#CC1(c2ccc(O)c(NS(=O)(=O)c3cc(Br)ccc3O)c2)CC1
inhibition [8]: inactive | Kd [7]: 852 nM

N#CC1(c2ccc(O)c(NS(=O)(=O)c3cc(Br)ccc3O)c2)CCCCC1
Kd [7]: 229 nM

CS(=O)(=O)c1cc(Cl)cc(NS(=O)(=O)c2cc(Br)cc(Cl)c2O)c1O
Activity [1]: Active | inhibition [6]: Active | Kd [7]: 123 nM

COc1ccc(Cl)cc1S(=O)(=O)Nc1cc(Cl)ccc1O
Kd [7]: 8410 nM

O=C(O)c1cc(S(F)(F)(F)(F)F)cc(NS(=O)(=O)c2cc(Br)cc3cccnc23)c1O
Kd [7]: 47 nM

O=S(=O)(Nc1cc(C2(C(F)(F)F)CC2)ccc1O)c1cc(Br)ccc1O
Kd [7]: 547 nM

O=C(O)c1c(O)c(NS(=O)(=O)c2cc(Br)cc(Cl)c2O)cc(C2CC2)c1F
Activity [1]: Active | Activity [5]: Active | inhibition [6]: Active | Kd [7]: 50 nM

Source: ChEMBL document CHEMBL4414651, “Discovery and Optimization of Salicylic Acid-Derived Sulfonamide Inhibitors of the WD Repeat-Containing Protein 5-MYC Protein-Protein Interaction” (J Med Chem, 2019)
